Only some compounds are listed: those with a hit (about 6.4% of all), similar ones and a draw of the others.
H69AR growth 86K = proliferation blockers of H69AR lung cancer cells, primary screen, cell-based, human, 86K library; H69AR lung tumor viability, ATP luminescence, 72 h; stronger effect = lower value; viability, % at 10 µM; 6% of 85,000 active; AID 598, 2007;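 active means viability at or below 40%; inactive means viability above 40%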;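 further: multidrug resistant small cell line overexpressing MRP-1 efflux transporter; 100% = mean luminescence of untreated control wells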
Fibroblast inh = antiproliferative effect on LL 47 fibroblasts – human, LL 47 cells, CellTiter-Glo luminescence, primary screen; LL 47 human lung fibroblast viability, ATP luminescence; stronger effect = lower value; viability, % at 10 µM; 1.1% of 85,000 active;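 active means viability at or below 50% in the single dose screen; inactive means viability above 50%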;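 further: compound exposure lasted 72 h before the ATP readout; 100% = median luminescence of untreated cell-only wells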
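Test system: LL 47 human lung fibroblasts; Quantity: 1,150 cells/well; Buffer or medium: IMEM plus 15% FBS; Dosing: tenfold compound dosing solution, DMSO at 0.1%; Timing: overnight cell rest, 72 h compound treatment at 37 °C; Detection: ATP-based CellTiter-Glo luminescent readout; Read-out basis: viability percentage against median untreated-cell control; Controls: cell-only wells, no compound.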
Jurkat viability = cytotoxicity toward Jurkat T cells, primary screen, cytotoxicity control, cell-based, Jurkat E6.1, 60K MLSMR library. 1.2% of 56,000 active. AID 463, 2006. inhibition, % at 4 µM. Jurkat E6.1 viability, ATP luminescence, 48 h;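 active means inhibition above the mean inhibition of all tested compounds plus 3 SD, cut at about 28% in these data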
HUVEC inhibit = inhibitors of HUVEC proliferation, primary screen, cell-based, 384-well | CellTiter-Glo luminescence, 72 h; stronger effect = lower value | viability, % at 10 µM (by protocol) | 1.1% of 86,000 active;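 active means viability at or below 30%; inactive means viability above 30%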;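 further: 100% = median luminescence of DMSO-only cell control wells on each plate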
Ecoli tolC = growth inhibitors of E. coli tolC mutant, primary screen, strain BW25113 ΔtolC::kan, 384-well; 2.2% of 65,000 active; growth inhibition, % at 10 µM (by protocol); OD615;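 active means growth inhibition at or above a cutoff equal to the mean over every tested compound plus 3 SD, cut at about 60% in these data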;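 further: growth measured after 20 h incubation at 37 °C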
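Material: E. coli BW25113 ΔtolC::kan, tolC deletion mutant strain. Measure: percent growth inhibition. Schedule: 37 °C, 20 h exposure. Doses: single-point testing at 10 µM. Signal: A615 absorbance measurement. Buffer or medium: kanamycin-containing LB broth (50 µg/mL).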
Ecoli WT expand = growth inhibitors of wild-type E. coli, primary screen, strain BW25113, expanded library, OD600; OD600 absorbance; AID 710, 2007; 0.15% of 98,000 active; growth inhibition, % at 100 µM;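 active means growth inhibition above about 50% at one test dose, limit read from the data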;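 further: growth measured after 20 h incubation at 37 °C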
Numbers without * were called inactive; x = not tested or not shown.

SMILES	H69AR growth 86K	Fibroblast inh	Jurkat viability	HUVEC inhibit	Ecoli tolC	Ecoli WT expand
Cc1noc(/C=C/c2ccco2)c1S(=O)(=O)N1CCC(C(=O)NC(C)c2ccccc2)CC1 (stereo not drawn)	12.8*	95.5	x	85.8	x	-7.0
COc1ccc(S(=O)(=O)c2ccc(OC)c(OC)c2)cc1OC	102.7	96.0	7.6	98.6	-5.3	-6.0
CCCCC(=O)NC(Nc1cc(C)ccn1)(C(=O)OCC)C(F)(F)F (stereo not drawn)	92.4	103.3	-3.4	99.4	1.5	3.0
c1ccc(CNc2ncnc3c2cnn3Cc2ccccc2)cc1	26.2*	54.4	x	55.6	x	x
Cc1oc(-c2ccccc2F)nc1CSCC(=O)NCc1ccc2c(c1)OCO2	87.1	98.3	12.9	102.2	9.9	15.0
Clc1ccc(CSc2nnc(CNc3cccc(Cl)c3)o2)cc1	80.5	100.0	x	79.3	x	-8.0
COc1ccc(-n2nc(C(=O)NCc3ccco3)c3c4ccccc4n(C)c3c2=O)cc1Cl	24.7*	34.5*	-0.3	63.4	-19.7	-5.0
CC(CC(=O)NC1CCCC1)c1ccccc1 (stereo not drawn)	99.5	93.3	x	89.4	x	-3.0
Cc1ccc(C(=O)CSC2=C(C#N)C(c3ccco3)C3=C(CC(C)(C)CC3=O)N2)cc1 (stereo not drawn)	70.3	86.2	14.0	78.9	29.3	-7.0
O=C(CSc1nc2[nH]ncc2c(=O)n1-c1ccccc1Br)NCc1ccco1	x	x	13.3	x	-1.9	4.0
CCOc1ccc(Nc2oc(-c3ccc(Cl)cc3)nc2C#N)cc1	32.5*	42.3*	x	81.6	x	-8.0
Cc1cccc(-c2c3c(=O)n(C)c(=O)n(C)c3cn2C2CCCCC2)c1	22.7*	79.3	x	102.6	x	-1.0
COc1ccc(CCNC(=O)CSc2nc(O)c(C(C)C)c(=O)[nH]2)cc1OC	85.7	96.1	x	94.6	x	x
COc1ccc2ccccc2c1CN1CCN(C)CC1	99.2	95.6	-3.7	88.7	-11.2	3.0
CCOC(=O)c1ccc(NC(=O)c2c(C)[nH]c(C(=O)OCC)c2C)cc1	75.2	49.2*	-3.3	95.6	-9.5	-9.0
O/N=C/c1cc(Cl)ccc1OCc1cccc2ccccc12	x	x	x	x	x	-7.0
C=C(c1ccc(OC)cc1)c1ccc(OC)cc1	31.7*	95.1	x	83.3	x	-16.0
COc1ccc(-c2noc(CCC(=O)NCCCN3CCC(C)CC3)n2)cc1	96.9	100.0	x	99.5	-11.8	0.0
COc1ccc(C(C)(C)C)cc1NC(=O)Nc1ccc2c(c1)OCO2	21.8*	97.8	-6.0	59.6	65.0*	-4.0
O=S(=O)(Cc1ccccc1)c1cnc2ccccc2n1	7.1*	92.1	x	93.0	x	-7.0
CCn1c(Cc2ccccc2)nnc1SCC(=O)Nc1ccc(OC)cc1	87.4	92.5	x	88.8	x	x
Cc1ccc([N+](=O)[O-])cc1-c1[nH]c(-c2ccc(O)c(O)c2)nc1-c1ccccc1	10.4*	80.4	x	52.3	x	4.0
CCOc1ccc(CCNC(=O)Cn2c(=O)oc3ccccc32)cc1OCC	x	x	x	x	x	6.0
Clc1ccc(C2=Nn3c(nnc3-c3cc(-c4ccccc4)n[nH]3)SC2)cc1	x	x	x	x	x	2.0
COc1ccc(-n2c(O)c(/C=N/n3cnnc3)c3ccccc3c2=O)cc1	106.2	103.5	3.6	103.0	-6.1	-1.0
SMILES	H69AR growth 86K	Fibroblast inh	Jurkat viability	HUVEC inhibit	Ecoli tolC	Ecoli WT expand
Cc1oc(-c2ccc(Cl)cc2)nc1CN1CCCC(C(=O)N2CCN(C(=O)c3ccco3)CC2)C1 (stereo not drawn)	87.1	90.6	61.9*	87.3	-1.6	9.0
Cc1cc(N2CCN(c3ccccc3)CC2)nc(-n2nc(C)cc2C)n1	9.3*	95.6	1.6	108.1	71.5*	5.0
Cc1ccc(S(=O)(=O)CC#CCOC(=O)c2ccc([N+](=O)[O-])cc2)cc1	1.6*	42.6*	x	42.6	x	14.0
CCCCNCc1cccn1-c1ccccc1	85.6	94.2	x	91.7	x	x
COc1ccc(S(=O)(=O)N2CCCN(S(=O)(=O)c3ccc(OC)c(C)c3)CC2)cc1C	32.9*	94.0	x	65.6	x	x
Cc1nc2nc3c(cn2n1)C(=O)CCC3	106.8	97.6	x	94.0	x	8.0
O=C(NCCc1c[nH]c2ccccc12)c1ccc(S(=O)(=O)NCc2ccco2)cc1	39.4*	96.1	x	70.4	-2.5	6.0
Cc1ccccc1S(=O)(=O)Nc1nc2ccccc2nc1N1CCOCC1	100.8	102.1	6.5	96.9	16.9	7.0
N#CCCN(C(=O)CSc1nc(-c2ccccc2)cn1N)c1ccc(F)cc1	93.9	96.2	x	95.7	x	-3.0
CC1Cc2ccccc2N1C(=O)CSc1nc2c(c(=O)n(C)c(=O)n2C)n1Cc1ccc(F)cc1 (stereo not drawn)	11.4*	30.1*	x	50.0	x	x
CCOC(=O)C1CCCN(c2c(Nc3cc(C)cc(C)c3)c(=O)c2=O)C1 (stereo not drawn)	86.8	99.6	x	104.1	x	-1.0
CCCn1nnc(NC(=O)c2cccc(OCC(C)C)c2)n1	38.3*	104.5	x	80.6	14.0	-7.0
Cc1c(C(=O)Nc2nccs2)sc2nc(-c3cccs3)cc(C(F)(F)F)c12	36.0*	67.9	x	44.5	x	-16.0
COc1ccc2c(c1)c(=O)oc1cc3oc(C)c(C)c3cc12	82.4	92.9	x	95.1	x	4.0
CCOC(=O)c1cnc(-n2nc(C)cc2C)nc1N(CC)CC	36.1*	87.3	4.3	99.4	63.2*	-3.0
Cc1nn(CCOc2ccccc2)c(=O)n1-c1c(F)cccc1F	x	x	x	x	x	-1.0
O=c1[nH]c(Cn2nnc(-c3ccccc3)n2)nc2scc(-c3ccccc3)c12	97.7	96.9	1.0	70.6	42.0	-11.0
NC(=O)c1cc(Br)cc2c3c([nH]c12)CCCC3	17.9*	87.5	9.4	41.6	56.1	-4.0
CCn1c(N)c(C(=O)NCC2CCCO2)sc1=S (stereo not drawn)	x	x	0.0	x	-9.0	-2.0
O=C(OCC1OC(n2cnc3c(N(C(=O)c4ccccc4)C(=O)c4ccccc4)ncnc32)C(O)C1F)c1ccccc1 (stereo not drawn)	2.7*	105.1	x	84.3	x	-8.0
Cc1ccc(CN2CCN(/N=C/c3cc(Br)ccc3O)CC2)cc1	x	x	x	x	x	-7.0
CCOC(=O)CN(C(=O)CSc1nnc2c(n1)[nH]c1c(C)cc(C)cc12)c1ccccc1	x	x	x	x	x	-15.0
Cc1ccc(C(=O)c2cc3ccccc3o2)cc1	84.2	106.1	x	107.2	x	5.0
CC(C)C(c1nnnn1C1CCCC1)N1CCN(C(=O)c2ccco2)CC1 (stereo not drawn)	87.2	93.6	-0.9	93.0	-6.6	8.0
Cc1c(C#N)c2ccccc2n1CC(=O)N1CCCc2ccccc21	32.0*	93.3	x	91.5	x	-4.0
COc1cccc(-c2cc(C(=O)N3CCN(c4ncccn4)CC3)c3ccccc3n2)c1	18.9*	98.9	-10.0	58.1	12.7	-9.0
